Compound activity (PubChem BioAssay)
This is a sample that favours compounds with a hit; in the whole collection about 2.8% have one here.
PAFAH1B3 inh: blocks human PAF acetylhydrolase 1B catalytic subunit 3; Q15102; recombinant PAFAH1B3, FP-rhodamine probe, fluorescence polarization; inhibition, % at 3.39 µM; 340,000 tested, 0.28% active;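 active = inhibition above the screen-wide average of all tested compounds plus 3 SD, cut at about 25% in these data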
pPAFAH inh: pPAFAH (human) enzyme inhibition; AID 463082; Q13093; 330,000 tested, 1.5% active; inhibition, % at 3.39 µM; recombinant pPAFAH, FP-rhodamine probe fluorescence polarization;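 active = inhibition above the mean inhibition across the screen plus 3 SD, cut at about 25% in these data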;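 also: inhibitors block binding of the rhodamine activity-based probe so polarization drops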
PAFAH2 FP inh: inhibitors of human PAFAH2; Q99487; recombinant PAFAH2, FP-rhodamine activity probe, fluorescence polarization; inhibition, % at 3.39 µM; 340,000 tested, 0.99% active;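 active = inhibition above the mean over all tested compounds plus 3 SD, cut at about 30% in these data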;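 also: inhibitors block probe labeling of enzyme so polarization drops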
HTRA1 inhibitor: HTRA1 (human) protease inhibition | Q92743 | recombinant HTRA1, FP-rhodamine activity-based probe, fluorescence polarization | inhibition, % at 5.96 µM | 340,000 tested, 0.5% active; in the data active = inhibition above about 36%
Target sequence (Q92743 whole entry, looked up): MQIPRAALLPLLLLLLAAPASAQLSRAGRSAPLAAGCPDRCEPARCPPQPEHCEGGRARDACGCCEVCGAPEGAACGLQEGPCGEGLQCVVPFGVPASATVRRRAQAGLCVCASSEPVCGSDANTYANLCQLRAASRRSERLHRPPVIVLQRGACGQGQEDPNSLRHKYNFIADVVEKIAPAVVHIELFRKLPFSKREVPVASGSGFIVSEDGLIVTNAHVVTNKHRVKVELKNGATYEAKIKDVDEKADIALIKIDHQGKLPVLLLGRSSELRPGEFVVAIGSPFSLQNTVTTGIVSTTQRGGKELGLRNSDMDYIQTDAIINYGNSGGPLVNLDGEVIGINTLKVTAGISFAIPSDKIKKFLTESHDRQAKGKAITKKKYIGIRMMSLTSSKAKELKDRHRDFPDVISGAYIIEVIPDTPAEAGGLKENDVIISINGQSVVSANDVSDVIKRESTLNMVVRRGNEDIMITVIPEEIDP
PAFAH1B2 inh: inhibitors of human PAFAH1B2 | recombinant PAFAH1B2, FP-rhodamine activity probe, fluorescence polarization | inhibition, % at 3.39 µM | 340,000 tested, 1.2% active;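 active = inhibition above the mean of all tested compounds plus 3 SD, cut at about 24% in these data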
ABHD4 inh: inhibits mouse alpha/beta hydrolase domain 4. inhibition, % at 8.92 µM. 370,000 tested, 0.54% active. purified mABHD4, FP-Rh probe fluorescence polarization. Q8VD66;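 active = inhibition exceeding the mean over every tested compound plus 3 SD, cut at about 30% in these data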
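Doses – 8.92 µM, single dose · Material – wild-type mouse ABHD4 protein · Replication – single well per compound (singlicate) · Measure – percent inhibition of probe binding, normalized to plate controls · Schedule – 45 min compound pre-incubation plus 60 min probe step, 25 °C · Detection – fluorescence polarization with parallel and perpendicular emission, 525/598 nm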
Numbers stand for hits; 0 = inactive; - = not tested or not shown; + = active, no number.

SMILES	PAFAH1B3 inh	pPAFAH inh	PAFAH2 FP inh	HTRA1 inhibitor	PAFAH1B2 inh	ABHD4 inh
CC(C)C[C@H](NC(=O)c1nccs1)C(=O)N1CCC[C@H]1C(=O)NCc1ccccc1	-	-	-	-	-	0
Cc1ccc(C)c(NC(=O)C2CCCN2S(=O)(=O)c2cccc3cccnc23)c1 (configuration not stated)	-	-	-	-	-	0
O=C(CCl)N(c1ccccc1)C1CCCCC1	0	0	0	0	33	0
COc1ccccc1NCCC(=O)O	0	0	0	0	0	0
O=C1N[C@H](Cc2ccccc2)COC(=O)[C@H](Cc2ccc(F)cc2)CC/C=C/C[C@@H]1CC(=O)N(CCO)Cc1ccccc1	0	0	0	0	0	0
C=CCN1[C@H](Cc2ccccc2)COc2cccc(N3CCSCC3)c2S1(=O)=O	-	-	-	-	-	0
CC1CCC2(CC1)SCC(=O)N2c1ccc(F)cc1 (configuration not stated)	0	0	0	0	25	0
O=C(COC(=O)c1cccc(S(=O)(=O)NCc2ccccc2)c1)Nc1ccccc1OC(F)F	0	32	43	0	0	0
Cc1[nH]nc2c1C(c1ccc(Br)cc1)N(c1ccccc1)C2=O (configuration not stated)	-	-	-	-	-	0
CCOC(=O)[C@]12CCCC=C1N(CCCOC)C(=O)[C@@H]2CC(=O)NCc1ccc(OC)c(OC)c1	-	-	-	-	-	0
COc1ccccc1N1C(=O)CC(N2CCN(c3ccc([N+](=O)[O-])cc3)CC2)C1=O (configuration not stated)	0	0	0	0	0	0
Cc1sc(NC(=O)C2CCCCC2C(=O)O)c(C(N)=O)c1-c1ccc(C(C)(C)C)cc1 (configuration not stated)	0	0	0	0	26	0
CCC(c1ccccc1)c1nc(-c2ccccn2)no1 (configuration not stated)	0	0	0	0	27	0
Nc1nc(N)c2cc(Sc3ccc(Cl)cc3)ccc2n1	-	-	-	0	-	0
CCOC(=O)[C@]12CCCCC/C=C\1N(Cc1ccc(OC)cc1)C(=O)[C@H]2CC(=O)NCc1cccc2ccccc12	-	-	-	-	-	0
Nc1ccccc1O	0	0	0	0	0	-
O=C(NCCc1ccc(Cl)cc1)c1ccc2ccccc2n1	0	0	0	0	25.1	0
Nc1ccc2oc(-c3ccccc3Cl)cc(=O)c2c1O	0	28	0	0	0	0
CN1CC=C2C(C#N)=C(N)C(C#N)(C#N)[C@H](c3ccoc3)[C@H]2C1	0	32	0	0	0	-
CCc1c2c3n4c1CCC[C@@H]4C[C@@H]3O[Si](C(C)C)(C(C)C)OC(C)C2=O (some centres not stated)	-	-	-	-	-	0
Cc1nc(CS(=O)(=O)c2ccc(Cl)cc2)sc1C(=O)O	0	0	0	0	25	0
CCN1C(=O)/C(=C/C=C2\N(CC)c3cc(S(=O)(=O)N(C)C)ccc3N2c2ccccc2)SC1=S	+	0	0	0	151	0
CCOC(=O)c1sc2cc([N+](=O)[O-])cc(SCC(=O)OC)c2c1N	0	25.4	0	0	0	0
COC(=O)C[C@H]1CC[C@H]2[C@H](COc3ccc(NC(=O)Cc4cccs4)cc3C(=O)N2C)O1	-	-	-	-	-	0
CC(C)CCCCCCCCc1cccc(O)c1C(=O)O	-	-	-	-	-	0
SMILES	PAFAH1B3 inh	pPAFAH inh	PAFAH2 FP inh	HTRA1 inhibitor	PAFAH1B2 inh	ABHD4 inh
CN(CCC#N)C(=O)COC(=O)c1c2c(nc3ccccc13)/C(=C/c1ccco1)CC2	0	27.4	0	0	0	41.6
Cc1cc2ncn(S(=O)(=O)N3CCCCC3)c2cc1C	0	0	0	0	24.8	0
Cc1ccccc1NC(=O)C1CCCN1S(=O)(=O)c1cccnc1 (configuration not stated)	-	-	-	-	-	0
CCCCOc1cccc(C(=O)NCCc2ccccc2-c2ccccc2CCC(=O)NCc2ccccc2)c1	-	-	-	-	-	0
Cc1nc2ccccn2c1-c1ccnn1S(=O)(=O)c1ccc(F)cc1	0	0	0	0	31	0
O=C(C[C@@H]1C/C=C/CC[C@@H](Cc2ccc(F)cc2)C(=O)O[C@@H](c2ccccc2)CNC1=O)NCCO	0	0	0	0	0	0
O=C(CN1CCN(S(=O)(=O)c2ccc(Cl)cc2)CC1)NC1CCCC1	0	0	0	0	29	0
Cc1ccc(NC(=O)COC(=O)c2cc(-c3cccs3)nn2-c2ccccc2)cc1[N+](=O)[O-]	0	0	0	0	0	0
O=C(COC(=O)c1ccc([N+](=O)[O-])s1)NC(=O)NCc1ccccc1	30	0	40	0	0	0
COc1ccc([C@H]2C(C#N)=C([S-])N[C@](C)(O)[C@@H]2[n+]2ccccc2)cc1	-	-	-	-	-	0
O=C(NNC(=O)C12CC3CC(CC(Cl)(C3)C1)C2)c1csc(N2CCOCC2)n1	0	0	0	0	33	0
CCOC(=O)[C@]12CCCC=C1N(Cc1ccc(OC)cc1)C(=O)[C@@H]2CC(=O)N1CCCCC1	-	-	-	-	-	0
N#CCC(=O)NNC(=S)NC(=O)C(c1ccccc1)c1ccccc1	0	0	0	0	29.0	0
COC(=O)[C@]12C[C@H](CC(=O)NCc3ccccc3)C(=O)N(Cc3ccc(Cl)cc3Cl)C1=C[C@H](C(C)C)O[C@@H]2C1CC1	-	-	-	-	-	0
COC(=O)c1ccc(OC(=O)N2CCOCC2)cc1	0	0	0	0	0	0
CC1CCN(S(=O)(=O)c2nnc(NC(=O)c3ccccc3Br)s2)CC1	0	0	0	0	28	0
O=C1N=C(N2C=CC(=C3C=CNC=C3)C=C2)/C(=C/N=NC(=O)c2ccccc2O)S1	0	26	0	0	0	0
CCC(=O)Nc1ccc2c(c1)C(=O)N(C)[C@@H]1CC[C@@H](CC(=O)NCCN3CCCCC3)O[C@H]1CO2	-	-	-	-	-	0
O=C(Oc1ccccc1)N1CCCCC1	-	-	-	0	-	0
Cc1ccc(CS(=O)(=O)Cc2ccc(C(=O)NCc3ccco3)o2)cc1	0	34	0	0	0	0
CCOC(=O)[C@@]12CN(C(=O)OC(C)(C)C)CC=C1N(Cc1ccc(OC)cc1)C(=O)[C@H]2CC(=O)NCCCN1CCCC1=O	-	-	-	-	-	0
c1csc(C2Nc3cccc4cccc(c34)N2)c1	30	0	0	0	0	0
CC(C)c1ccc(NC2CCCN(C(=O)c3cc(C(C)C)nc(N)n3)C2)cc1 (configuration not stated)	0	0	0	0	0	0
Cc1cccc(NS(=O)(=O)c2cccc(C(=O)NCC(c3ccco3)N3CCCCC3)c2)c1 (configuration not stated)	0	33	0	0	0	0
O=C(Nc1ccc(F)cc1)OCCCN1C(=O)CCC12CCCCC2	-	-	-	-	-	0
